Compound activity (PubChem BioAssay)
Only some compounds are listed: those with a hit (about 4.9% of all), similar ones and a draw of the others.
APP 5'UTR act: activates APP 5'UTR luciferase reporter. AID 1276. 190,000 tested, 1% active. activation, % at 2 µM. SH-SY5Y APP 5'UTR luciferase reporter, luminescence; zero percent = DMSO vehicle wells;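 active = activation above a set limit, based on mean plus 3 SD of controls, cut at about 140% in these data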
STAT1 blocker: STAT1 signaling inhibition; NIH 3T3 STAT1-luciferase reporter, IFN-gamma, luminescence; inhibition, % at 5.5 µM; 200,000 tested, 0.35% active; AID 920;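 active = inhibition above a set limit, the mean inhibition across all tested compounds plus 3 SD, cut at about 34% in these data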;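 note: 0% = IFN-gamma with DMSO and 100% = IFN-gamma with 300 µM nifuroxazide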
STAT3 inh: reduces IL-6 driven STAT3 reporter signal; U3A cells, IL-6 STAT3-luciferase reporter, luminescence; host cell line lacks STAT1; inhibition, % at 5.5 µM; 190,000 tested, 0.89% active; AID 862;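 active = inhibition above the mean inhibition across all screened compounds plus 3 SD, cut at about 44% in these data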;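 note: 0% = DMSO only wells and 100% = 100 µM nifuroxazide control wells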
STAT1 act: activators of IFN-gamma induced STAT1 signaling; 200,000 tested, 2.6% active; activation (% of control), % at 5.5 µM; NIH 3T3 STAT1-luciferase reporter, luminescence; 100% = IFN-gamma alone, no compound;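 active = activation above the screen-wide mean activation plus 3 SD, cut at about 130% in these data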;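 note: raw ratio to IFN-gamma control signal so 100% means no change and 0% no light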
STAT3 activator: STAT3 signaling activation; activation (% of control), % at 5.6 µM; AID 871; U3A cells, IL-6 STAT3-luciferase reporter, luminescence; 100% = signal with IL-6 EC80 alone; 190,000 tested, 0.91% active;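 active = activation above the screen-wide mean of compound activation plus 3 SD, cut at about 130% in these data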;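 note: 0% = background luminescence of wells with medium and substrate only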
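Material: human STAT1-deficient U3A cells with stable STAT3-luciferase reporter / Probe or stimulus: IL-6 stimulus at 33 ng/mL final / Schedule: 1 h compound pre-exposure, 6 h IL-6 stimulation, 37 °C / Technique: luminescence / Read-out basis: percent of IL-6-only median luminescence / Control set: IL-6-only high control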
NF-kB expr up: compounds increasing NF-kB expression in human neuronal cells; fold change at 12.5 µM; NF-kB reporter expression; hits give high values; 190,000 tested, 1.6% active; in the data active = fold change above about 3.3
The depositor's hits bear a star; / = not tested or not shown.

SMILES | APP 5'UTR act | STAT1 blocker | STAT3 inh | STAT1 act | STAT3 activator | NF-kB expr up
c1ccc(Cc2ccc(OCCn3cncn3)cc2)cc1 | 1 | -5 | 13 | 105 | 93 | 0.85
COC(=O)Nc1[nH]ncc1[N+](=O)[O-] | 13 | 0 | 3 | 98 | 100 | 1
O=c1c2ccccc2cnn1-c1nc2ccccc2[nH]1 | -69 | 94* | 107* | 12 | 9 | 0.22
COCC(=O)Nc1cc(C(=O)Nc2ccccc2)ccc1Cl | 29 | 1 | 16 | 97 | 91 | 1.6
CCCSc1ccc(C(=O)Nc2ccc(Cl)cc2)cn1 | 20 | -33 | -2 | 127 | 106 | 2.3
Nc1nnc(-c2ccc(Cl)cc2Cl)s1 | 30 | -53 | 5 | 147* | 100 | 2.6
COc1cccc2c1N1C(=O)c3c(C(=O)O)cccc3C1CC2(C)C (configuration not stated) | 12 | -1 | -4 | 101 | 105 | 1.3
CN(C)c1ccc(/C=C(/C#N)C(=O)NCc2ccccc2)o1 | 38 | -32 | -4 | 129* | 107 | 1.5
Cc1cc2ncc(-c3ccc(Cl)cc3)cn2n1 | 188* | -37 | 21 | 136* | 83 | 4.9*
CCN(CC)C(=O)CSc1nc(-c2ccccc2)ccc1C#N | 19 | -38 | 12 | 132* | 94 | 1.2
CCc1cc(C(=O)NNC(=S)Nc2cccc(C)c2)cs1 | 162* | -12 | 6 | 114 | 97 | 2.8
O=C(Nc1ccc(Cl)cc1)c1ccc2nsnc2c1 | 95 | -57 | 6 | 150* | 101 | 3.3*
Cc1cccc(OCc2nc(-c3nonc3N)no2)c1C | 69 | -40 | 3 | 139* | 103 | 2.3
Cc1cccc(NC(=O)C2CCCN2C(=O)NC2CCCCC2)c1 (configuration not stated) | 0 | -3 | -3 | 101 | 105 | 0.88
Cc1ccc(NC(=O)/C=C\C(=O)NCC(=O)O)cc1 | -9 | -7 | 10 | 105 | 101 | 1.2
CCOC(=O)c1ccc2nc(NC(=O)c3cccs3)sc2c1 | 58 | -44 | 28 | 140* | 80 | 7*
O=C(CSc1ccccc1)N1CCc2ccccc21 | 78 | -35 | -2 | 132* | 107 | 3
COC(=O)c1cnc(SCc2ccc(Cl)cc2)n1C | 227* | -19 | 6 | 117 | 97 | 1.8
O=C(Cc1ccccc1)Nc1ccc(NC(=O)c2ccco2)nc1 | 34 | -40 | 3 | 136* | 98 | 1.9
COc1ccc(C(=O)Nn2c(SCC(=O)NCc3ccccc3)nc3ccccc3c2=O)cc1 | 66 | 6 | 42 | 94 | 67 | 0.63
COc1ccc(-c2cn3ccccc3n2)cc1[N+](=O)[O-] | 104 | -50 | 29 | 144* | 76 | 1
N#Cc1c(NCCN)nc(NCc2ccccc2)c2c1CCN(Cc1ccccc1)C2 | 6 | 10 | -1 | 91 | 103 | /
Cc1cc(C)c(C#N)c(Sc2ccccc2N)n1 | 29 | -43 | -77 | 139* | 168* | 1.1
Cc1ccc2nsnc2c1NS(=O)(=O)c1c(C)ccc2nsnc12 | 11 | -2 | -14 | 102 | 120 | 1.1
Cc1ccc(N=C2NC(=O)/C(=C/c3cn(C)c4ccccc34)S2)cc1C | -11 | -1 | 41 | 101 | 66 | 1
SMILES | APP 5'UTR act | STAT1 blocker | STAT3 inh | STAT1 act | STAT3 activator | NF-kB expr up
COc1ccc(-c2nc3ccccc3c(=O)o2)cc1OC | 17 | 3 | 20 | 97 | 92 | 1.1
Cc1cccc(NC(=O)Cn2nnc3ccccc32)c1 | 45 | -36 | -7 | 130* | 112 | 2.6
N/C(=N\O)c1ccc(NC(=O)c2cccs2)cc1 | 51 | -30 | -2 | 130* | 105 | 2.3
CN1CCN(CCCc2c3c(cc4c2CCC4)CCC3)CC1 | 20 | 1 | -15 | 99 | 108 | 1.2
O=C(O)c1ccc(Oc2cccc([N+](=O)[O-])c2)cc1C(=O)O | 2 | 1 | 8 | 99 | 99 | 4.3*
CCN1CCCc2cc(CN(CCN3CCOCC3)C(=S)Nc3cccc(Cl)c3)ccc21 | 7 | 0 | 1 | 98 | 107 | 8.1*
O=C(Nc1cccnc1)c1ccc(-c2ccccc2)cc1 | 110 | -13 | 24 | 112 | 85 | 4*
Cc1ccc(N(CC(=O)O)S(C)(=O)=O)cc1 | 4 | 1 | -1 | 99 | 104 | 0.97
CC(C)Oc1cc(N)c(Cl)cc1Cl | -4 | 2 | -3 | 98 | 109 | 1.1
CC(=O)Oc1oc(-c2ccccc2)nc1/C=N/c1ccccn1 | 58 | -32 | 6 | 129* | 98 | 1.3
c1ccc(Cn2cc(CN3CCCO3)c(-c3ccc4c(c3)OCO4)n2)cc1 | 31 | -1 | 17 | 100 | 94 | 1.5
O=C(/C=C/c1ccc2c(c1)OCCCO2)c1ccccc1O | 216* | -31 | -8 | 128 | 107 | 3.6*
COc1ccc(C)cc1N(C(=O)c1ccccc1)c1nc2ccccc2s1 | -4 | -6 | -27 | 105 | 127 | 0.76
CCc1cc2c(N3CCN(c4ccccc4)CC3)ncnc2s1 | -4 | 7 | 46* | 94 | 67 | 0.57
O=C(NCCC1=CCCCC1)c1cnc2n(c1=O)CCS2 | 45 | -32 | -5 | 133* | 107 | 1.5
Nc1c(C(=O)c2ccc(Cl)cc2)sc2nc3c(cc12)CCC3 | 135* | -15 | -5 | 113 | 105 | 1.1
CC(Oc1ccc(Cl)cc1Cl)C(=O)OCn1nnc2ccccc2c1=O (configuration not stated) | 11 | -4 | 8 | 104 | 98 | 1.2
CC1(C)Cc2c(sc3nc(-c4ccccc4)n(N)c(=O)c23)CO1 | 26 | -16 | 22 | 115 | 84 | 0.69
CC(C)C(c1nnnn1Cc1cccs1)N1CCN(C(=O)c2ccco2)CC1 (configuration not stated) | 2 | 0 | 3 | 100 | 103 | 0.93
Cc1ccc(C(=O)N/C(=C/c2ccc(F)cc2)C(=O)NCc2ccncc2)cc1 | 3 | 2 | -8 | 99 | 110 | 0.91
COc1ccc(-n2c(CNC(=O)COc3ccc(Cl)cc3Cl)n[nH]c2=S)cc1 | -10 | 1 | 5 | 98 | 99 | 1.1
COc1ccc(C(=O)NCc2ccc(-c3nc4ccccc4s3)cc2)cc1 | 30 | -28 | 14 | 125 | 93 | 1.6
O=C(/C=C/c1ccc(Br)cc1)NC(=O)c1ccccc1O | 95 | 2 | 24 | 96 | 83 | 3.9*
CCOC(=O)N=Nc1c2ccccc2c2nc3no[nH]c3nc12 | -94 | 89* | 68* | 17 | 46 | 0.09
O=C(CSc1cn(CCNC(=O)c2cccs2)c2ccccc12)NC1CCCC1 | -17 | 10 | 10 | 91 | 96 | 0.79
CC1(C)CC(=O)c2cnc(N3CCN(c4ccccc4)CC3)nc2C1 | 2 | 9 | 18 | 92 | 87 | 0.67
Cc1ccc(OCc2nc3ccccc3[nH]2)cc1 | 164* | -53 | 32 | 147* | 74 | 1.1
Cn1c(SCc2ccccc2F)nnc1-c1cnccn1 | 61 | -40 | 0 | 137* | 104 | 2
